LMPTP inh: blocks human LMPTP phosphatase; P24666; recombinant LMPTP-A, OMFP fluorogenic substrate, fluorescence intensity; inhibition, % at 20 µM; hit rate 0.22% among 360,000;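 active means compounds that cut the enzyme signal by at least half of the control window in the single-dose screen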;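 further: plate controls were DMSO wells with enzyme plus substrate for no effect and substrate without enzyme for full effect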
Target sequence (P24666 whole entry, looked up): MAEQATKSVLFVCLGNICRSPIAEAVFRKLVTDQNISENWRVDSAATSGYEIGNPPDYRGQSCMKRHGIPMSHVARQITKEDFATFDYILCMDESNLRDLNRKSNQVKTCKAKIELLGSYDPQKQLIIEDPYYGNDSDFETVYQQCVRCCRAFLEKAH
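Assay system: LMPTP-A, protein tyrosine phosphatase of low molecular weight / Medium: pH 6.0 Bis-Tris buffer with DTT and Triton X-100 / Schedule: 50 min enzyme reaction at room temperature, protected from light / Measured by: endpoint fluorescence intensity from OMFP dephosphorylation / Read-out basis: % inhibition relative to no-enzyme and uninhibited control wells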
STEP block: blocks human striatal-enriched tyrosine phosphatase | P54829 | recombinant STEP, OMFP fluorogenic substrate, fluorescence | hit rate 0.25% among 360,000 | inhibition, % at 20 µM;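 active means inhibition at 20 µM, scaled per plate between control wells, above about 37%, limit read from the data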;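 further: 0% = DMSO with enzyme and substrate and 100% = substrate only without enzyme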
Target sequence (P54829 whole entry, looked up): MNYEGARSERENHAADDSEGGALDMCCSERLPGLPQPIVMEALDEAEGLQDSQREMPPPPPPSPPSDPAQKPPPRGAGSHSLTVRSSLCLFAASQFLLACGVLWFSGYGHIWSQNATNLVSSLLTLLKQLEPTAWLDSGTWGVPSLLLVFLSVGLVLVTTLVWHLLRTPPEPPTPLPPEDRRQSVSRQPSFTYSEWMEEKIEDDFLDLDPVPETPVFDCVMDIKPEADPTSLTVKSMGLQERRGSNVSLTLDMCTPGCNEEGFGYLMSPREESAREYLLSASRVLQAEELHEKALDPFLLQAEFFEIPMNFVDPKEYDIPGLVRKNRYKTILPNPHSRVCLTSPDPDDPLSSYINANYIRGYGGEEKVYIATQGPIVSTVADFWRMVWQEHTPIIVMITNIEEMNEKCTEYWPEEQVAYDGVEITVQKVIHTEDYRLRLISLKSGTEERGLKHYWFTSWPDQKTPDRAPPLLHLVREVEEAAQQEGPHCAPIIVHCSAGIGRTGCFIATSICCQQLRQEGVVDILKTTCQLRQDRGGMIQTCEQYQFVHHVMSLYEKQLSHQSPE
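Assay system: isolated STEP enzyme / Timing: 20 min at room temperature, dark / Doses: 20 µM, 1% DMSO / Technique: fluorescence intensity, excitation 480 nm, emission 540 nm / Reagent: fluorogenic phosphatase substrate OMFP at 25 µM final / Measure: percent inhibition scaled to no-enzyme and uninhibited-enzyme controls, plate-pattern corrected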
PP5 inh: blocks human protein phosphatase 5 activity | P53041 | purified PP5c, OMFP substrate fluorescence | inhibition, % at 6.7 µM | hit rate 0.18% among 320,000 | AID 1987;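 active means inhibition above the campaign's mean inhibition across all tested compounds plus 3 SD, cut at about 9.5% in these data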;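 further: 0% = DMSO only and 100% = 100 µM cantharidin control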
PP1 counter: blocks human PP1-alpha phosphatase, a PP5 counter-screen | purified PP1alpha, OMFP fluorescence | inhibition, % at 6.7 µM | hit rate 0.9% among 320,000;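 active means inhibition above the mean inhibition of all tested compounds plus 3 SD, computed separately for each screening campaign, cut at about 15% in these data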
Scp1 inh: Scp-1 (human) phosphatase inhibition; Q9GZU7; AID 493091; inhibition, % at 20 µM; hit rate 0.88% among 340,000; Recombinant Scp1, phosphopeptide, malachite green phosphate absorbance;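 active means inhibition above about 50% at 20 µM, limit read from the data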;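 further: plate controls were DMSO wells with enzyme for no effect and wells lacking enzyme for full effect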
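Times: enzyme reaction 45 min at room temperature, colour 5 min, stabilisation 30 min. Material: SCP-1 catalytic fragment, aa 76-261. Medium: Acidic Tris acetate buffer with magnesium and detergent. Signal: colorimetric free-phosphate detection, absorbance 630 nm. Read-out basis: % inhibition of SCP-1 phosphate liberation. Reagent: Phosphorylated 17-residue peptide substrate.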
PP5 inh confirm: PP5 (human) inhibition, confirmation; shares compounds with PP5 inh; Purified PP5, fluorogenic phosphatase substrate, fluorescence; inhibition, % at 6.7 µM; hit rate 22% among 460; in the data active means inhibition above about 9.5%
PP1 inh counter: counter-screen for PP5 inhibitors: human PP1 phosphatase inhibition; AID 2355; PP1 enzyme, fluorescent phosphatase substrate; shares compounds with PP5 inh; hit rate 4% among 460; inhibition, % at 6.7 µM; in the data active means inhibition above about 16%
Starred values were filed as active, the others as inactive; . = no result shown; ! = a repeat was not active. Rows were chosen to be rich in hits. Some 1.9% of all compounds tested hit in one or more screens of this group.

SMILES | LMPTP inh | STEP block | PP5 inh | PP1 counter | Scp1 inh | PP5 inh confirm | PP1 inh counter
COc1cc(C(C)=O)ccc1COc1ccc(C(=O)O)cc1OC | 0 | -1 | 11* | -1 | 8 | -1 | -1
Cc1[nH]c2ccccc2c1C(C#N)(C#N)C1C(=O)c2ccccc2C1=O | 6 | 1 | 21* | 7 | -17 | 8 | 1
Cc1ccc2nc(-c3ccncc3)c(Nc3ccccc3)n2c1 | 0 | -1 | 4 | 1 | -2 | . | .
Cc1cccc(NC(=O)C2C3C=CC(O3)C2C(=O)O)c1C (stereo not drawn) | -3 | 2 | 10* | 2 | 0 | 0 | 4
COC(=O)c1sc(NC(=O)c2c(C)noc2C)nc1C | -1 | -1 | 2 | -2 | 1 | . | .
CC(CCC(=O)NN)C1CCC2C3CCC4CC(O)CCC4(C)C3CCC12C (stereo not drawn) | -2 | 1 | . | . | -8 | . | .
O=C(CCS(=O)(=O)c1ccccc1)Nc1ccccn1 | 0 | 4 | -4 | 5 | 13 | . | .
N#CC1=C2N=C(N)c3ccccc3N2C2=C(C(=O)CCC2)C1c1ccccc1F (stereo not drawn) | 1 | 0 | 1 | 1 | -3 | . | .
Cc1ccc(S(=O)(=O)/N=C2\C=C(Nc3cccc(C(=O)O)c3)C(=O)c3ccccc32)c(C)c1 | 7 | 4 | 9.8* | 6 | -4 | 36* | 9
CCc1cccc(C)c1NC(=O)C1C2CCC(O2)C1C(=O)O (stereo not drawn) | -1 | -1 | 12* | 8 | 3 | 7 | 6
CCOc1cc(CNCCCN2CCOCC2)cc(Br)c1OCC(=O)Nc1cccc(C(F)(F)F)c1 | -3 | -1 | 0 | 12 | -1 | . | .
O=C(Nc1ccc(O)cc1)c1ccc2c(c1)C(=O)N(Cc1ccco1)C2=O | 0 | 3 | 1 | -1 | 0 | . | .
COC(=O)CCC(=O)OC1(C)C(=O)C=C2C=C(C3CC3)N(c3ccccc3)C=C2C1=O (stereo not drawn) | 0 | -2 | 11* | -1 | 2 | 30* | 10
O=C(COc1cccnc1[N+](=O)[O-])c1ccc(Cl)s1 | 7 | -2 | 11* | 8 | -1 | -4 | 2
CC(=O)Nc1sc(C)c(C)c1C(=O)OC(C)C | -1 | 3 | 0 | 2 | -5 | . | .
Cc1ccc(C(=O)NC(C)c2ccccc2)o1 (stereo not drawn) | 0 | -1 | 11* | -6 | -10 | -4 | -2
COc1ccc(Nc2sc(C(=O)Nc3cccc(Cl)c3)c(N)c2C(=O)Nc2ccccc2OC)cc1 | . | . | 12* | 9 | . | 1 | 6
CCCCCc1c2c(cc(O)c1C(=O)O)OC(=O)c1cc(C(=O)CCCC)c(OC)cc1O2 | 4 | 0 | . | . | 4 | . | .
COc1cccc(OC)c1OCCCCn1cnc2ccccc2c1=O | -1 | -1 | 3 | 2 | 12 | . | .
Cc1ccc(S(=O)(=O)N2CCN=C2c2ccccc2)cc1C | 0 | -15 | 0 | -2 | -7 | . | .
CCOC(=O)c1c(C(F)(F)C(F)(F)C(F)(F)C(F)(F)F)n[nH]c1C | 4 | 0 | 14* | 12 | -13 | 9.9* | 13
COc1cc(OC)c2c(-c3cccc(-c4ccc(C(F)(F)F)cc4)c3)cc(=O)oc2c1 | 2 | 2 | . | . | 41 | . | .
CCOc1ccc(NC(=O)c2ccccc2OCC(=O)c2ccc(C)cc2)cc1 | 2 | 4 | 9.8* | 5 | -5 | 2 | -2
Nc1ccc(N=Nc2ccccc2O)c(N)c1 | 8 | 6 | 12* | -11 | -7 | 1 | -2
O=C(Nc1ccc(C2CCCCC2)cc1)C1CCN(c2ncccn2)CC1 | -1 | -4 | 10* | -3 | -3 | -4 | -3
SMILES | LMPTP inh | STEP block | PP5 inh | PP1 counter | Scp1 inh | PP5 inh confirm | PP1 inh counter
Cc1ccc(C)c(NC(=O)c2ccc3c(=O)n4c(nc3c2)CCC4)c1 | -1 | 0 | -1 | -3 | -8 | . | .
COc1cc(Br)c(C(=O)c2nccc3cc(OC)c(OC)cc23)cc1OC | 5 | 3 | 14* | -3 | -7 | 43* | 6
Cc1ccc(S(=O)(=O)N2CCN(S(=O)(=O)c3c(C)n[nH]c3C)CC2)cc1C | -2 | 0 | 16* | 2 | -2 | 3 | 2
Oc1ccccc1NCC(O)Cn1ccc2ccccc21 (stereo not drawn) | 2 | -3 | 9.8* | 12 | -5 | 4 | -2
O=C(Nc1ccc(Br)cc1)c1cccn1-c1ncc(C(F)(F)F)cc1Cl | 4 | -1 | 11* | 11 | -4 | 6 | 4
O=C(CCCN1C(=O)/C(=C\c2ccco2)SC1=S)Nc1ccc2ccccc2c1 | 8 | 1 | 2 | 3 | -4 | . | .
O=C(Nc1ccn(Cc2c(F)c(F)cc(F)c2F)n1)c1ccc(COc2ccc(Cl)cc2Cl)o1 | 5 | -2 | 9.8* | 7 | -13 | 1 | 2
CC(C)C[C@H](NC(=O)c1[nH]cnc1C(=O)Nc1ccccc1)C(=O)OC(C)(C)C | 3 | 0 | 9.8* | 7 | -5 | 7 | 6
COCCn1cnnc1SCC(=O)Nc1sc2c(c1C#N)CCC2 | 2 | -1 | 0 | -1 | 20 | . | .
Cc1c(S(=O)(=O)N2CCc3ccccc3C2)c(=O)n(C)c(=O)n1C | -1 | -8 | -3 | -2 | 13 | . | .
CC(=O)c1cc2c(cc1NC(=O)c1cc3nc(C(C)C)cc(C(F)(F)F)n3n1)OCO2 | 2 | 2 | 1 | 3 | -6 | . | .
O=C(COC(=O)CN1CCSC1=O)Nc1ccc(F)cc1Cl | 0 | 4 | . | . | 2 | . | .
CCCCc1c(O)c2ccccc2n(CCCC)c1=O | 0 | -4 | 1 | -1 | -6 | . | .
COc1ccccc1NC(=O)Nc1nc(CC(=O)Nc2ccc(F)c(F)c2)cs1 | 3 | -3 | 9.9* | -1 | 0 | 3 | 2
O=C(Nc1ccc(O)cc1)C1CCCO1 (stereo not drawn) | -2 | -2 | 11* | -4 | -9 | -2 | -4
CCOC(=O)N1CCN(C(=O)c2cccn3c(=O)c4cc(Cl)ccc4nc23)CC1 | 1 | 11 | 11* | 1 | -9 | -5 | -5
CCn1c2ccccc2c2cc(NC(=O)COC(=O)c3ccccc3F)ccc21 | 1 | 1 | -1 | -2 | -7 | . | .

High-throughput results as filed in PubChem.
